“Also recorded” adds a separate entry of the source. Where two headings read alike, the source gives them in different places.
Assays:
Tip60 [1] = biological target: T1, Tip60 (Homo sapiens, UniProt Q92993); test: Radioisotope-labeled histone acetyltransferase assay, Tip60; format: biochemical; conditions: for Tip60 inhibition (in words): 200 µM compound; for selectivity for Tip60 in comparison with PCAF and p300: recombinant enzyme inhibition assays
[2] = tested on: HAT activity in HeLa nuclear extracts (histone H4 acetylation); test: ELISA acetyltransferase assay with HeLa nuclear extracts, histone H4 peptide; format: biochemical; conditions: for inhibition of cellular HAT activity (HeLa nuclear extracts): 200 µM compound, histone H4; for inhibition of HAT activity in HeLa nuclear extracts (in words): histone H4 acetylation
Procedure, shortened: (§1)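 HeLa nuclear extract (2.5 µg/mL final protein) acetylates biotinylated histone H3 (aa 1–21) or H4 (aa 2–24) peptide immobilised via streptavidin. Reaction runs 15 min, read by anti-acetyl-lysine ELISA. H3 tested at 50 µM against H4. Triplicates, scaled to no-inhibitor and no-enzyme controls.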

[3] = tested on: HAT activity in HeLa nuclear extracts (histone H3 acetylation); format: biochemical; conditions: 50 µM compound
Procedure, shortened: as §1

p300 [4] = conditions: read-out: IC50 p300; estimated by Kundu et al. ref 7; cited from earlier work
PCAF [5] = conditions: read-out: IC50 PCAF; estimated by Kundu et al. ref 7; cited from earlier work
p300 [6] = conditions: read-out: IC50 p300; Souto et al. ref 11; cited from earlier work
PCAF [7] = conditions: read-out: IC50 PCAF; previous characterization with a different assay ref 12; cited from earlier work
[8] = biological target: T2, human recombinant p300 HAT domain (Homo sapiens, UniProt Q09472); test: Radioisotope-labeled histone acetyltransferase assay, p300; format: biochemical; conditions: 200 µM compound
T2 sequence (Q09472 1287-1663 limits assumed): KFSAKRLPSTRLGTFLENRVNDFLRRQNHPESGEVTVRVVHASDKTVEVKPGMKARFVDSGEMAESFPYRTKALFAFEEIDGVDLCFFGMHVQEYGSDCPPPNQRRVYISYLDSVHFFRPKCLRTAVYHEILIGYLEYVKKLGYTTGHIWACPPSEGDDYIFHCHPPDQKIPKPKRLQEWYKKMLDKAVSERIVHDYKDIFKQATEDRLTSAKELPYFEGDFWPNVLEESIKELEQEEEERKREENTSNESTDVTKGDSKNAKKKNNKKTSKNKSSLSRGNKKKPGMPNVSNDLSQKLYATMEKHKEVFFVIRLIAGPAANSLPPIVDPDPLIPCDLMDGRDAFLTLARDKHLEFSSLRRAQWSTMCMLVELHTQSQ

[9] = biological target: human recombinant PCAF HAT domain (Homo sapiens, UniProt Q92831); test: Radioisotope-labeled histone acetyltransferase assay, PCAF; format: biochemical; conditions: 200 µM compound
Sequence of human recombinant PCAF HAT domain (Q92831 493-658): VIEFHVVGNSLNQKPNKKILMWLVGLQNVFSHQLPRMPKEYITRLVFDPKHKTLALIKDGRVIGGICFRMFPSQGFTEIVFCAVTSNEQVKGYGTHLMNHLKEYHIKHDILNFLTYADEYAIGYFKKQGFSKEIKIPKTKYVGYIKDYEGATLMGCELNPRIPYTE

Tip60 [10] = biological target: T1, Tip60; test: Steady-state kinetic characterization of Tip60 inhibition; format: biochemical
[11] = tested on: HAT activity of nuclear extracts of brain tissue samples; format: biochemical, rats; conditions: 30 µM inhibitor, histone H3 as acetyl acceptor
Procedure, shortened: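 Nuclear extracts come from tissue of different brain regions, at 40 µg/mL protein, standardised by protein content. Biotinylated histone H3 peptide (aa 1–21) is streptavidin-immobilised as acceptor. Buffer: 50 mM HEPES pH 7.4 with Triton X-100, EDTA, BSA and DTT. Inhibitor at 30 µM, 15 min reaction, anti-acetyl-lysine ELISA. Triplicates for each of two animals, blanks subtracted.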

HEP G2 cells = HEP G2 cells ref 12; cited from earlier work

T1 sequence (Q92993 whole entry): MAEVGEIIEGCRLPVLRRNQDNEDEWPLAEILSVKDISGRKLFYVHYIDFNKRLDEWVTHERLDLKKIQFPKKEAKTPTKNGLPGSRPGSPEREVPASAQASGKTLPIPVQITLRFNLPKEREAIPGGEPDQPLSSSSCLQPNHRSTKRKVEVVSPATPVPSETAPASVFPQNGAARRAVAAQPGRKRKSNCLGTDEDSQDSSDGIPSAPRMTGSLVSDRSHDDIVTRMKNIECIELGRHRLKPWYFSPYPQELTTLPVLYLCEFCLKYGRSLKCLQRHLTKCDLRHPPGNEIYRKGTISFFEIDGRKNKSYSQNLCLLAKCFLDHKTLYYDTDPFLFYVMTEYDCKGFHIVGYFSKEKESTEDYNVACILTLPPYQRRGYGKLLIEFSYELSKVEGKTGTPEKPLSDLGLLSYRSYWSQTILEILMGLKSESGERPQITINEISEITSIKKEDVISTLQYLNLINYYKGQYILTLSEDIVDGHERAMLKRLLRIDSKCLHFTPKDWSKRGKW

SMILES | Tip60 inhibition (in words) (Tip60 [1]) | inhibition of cellular HAT activity (HeLa nuclear extracts) [2] | other results
COCCOc1ccc(CCc2cccc(O)c2C(=O)O)cc1 [6b] | very weakly inhibit; also recorded: very poor inhibitors |  | inhibition of HAT activity in HeLa nuclear extracts (in words) [2]: strongly reduced HAT inhibitory potency; also recorded: poor inhibition
CCCCCCCCCCCCCCCc1cccc(O)c1C(=O)O [16 (AA), 6-pentadecylsalicylic acid, reference compound] | almost completely; also recorded: also inhibited the Tip60 HAT activity | > 50% | inhibition at 200 µM (Tip60 [1]; read-out: inhibition of Tip60 activity): > 76%; inhibitory potency on histone H3 acetylation compared to histone H4 acetylation [3]: almost equal potency for both histones; IC50 (p300 [4]): 8.5 µM; IC50 (PCAF [5]): 5 µM; IC50 (p300 [6]): 50 to 100 µM; IC50 (PCAF [7]): ~1000 µM
CCCCCCCCCCCCCC#Cc1ccccc1C(=O)OC [compound 11] | also inhibited the Tip60 HAT activity | > 50% | 
CCCCCCCCCCCCCCCc1ccccc1C(=O)O [compound 12] | also inhibited the Tip60 HAT activity | > 50% | 
CCCCCCCc1ccc(CCc2cc(O)cc(O)c2C(=O)O)cc1 [compound 15] |  |  | potency on HeLa nuclear extracts compared to recombinant Tip60 [2]: more potent on HeLa nuclear extracts than for the recombinant Tip60
CCCCCCCCCCc1cccc(O)c1C(=O)O [compound 17] | also inhibited the Tip60 HAT activity | > 50% | inhibitory potency on histone H3 acetylation compared to histone H4 acetylation [3]: almost equal potency for both histones
CCCCCCCCCCCCCCCc1cc(O)cc(O)c1C(=O)O [compound 18] | also inhibited the Tip60 HAT activity | > 50% | selectivity for Tip60 in comparison with PCAF and p300 (Tip60 [1]): selective for Tip60
CCCCCCCCCCc1cc(O)cc(O)c1C(=O)O [compound 19] | also inhibited the Tip60 HAT activity | > 50% | selectivity for Tip60 in comparison with PCAF and p300 (Tip60 [1]): selective for Tip60
CCCCCCCc1ccc(CCc2cccc(O)c2C(=O)O)cc1 [compound 20] | also inhibited the Tip60 HAT activity | > 50% | inhibition at 200 µM (Tip60 [1]; read-out: inhibition of Tip60 activity, 200 µM compound, 100 nM Tip60, 10 µM Ac-CoA, 100 µM H4-20): > 76%; effect on p300 activity (in words) [8]: no inhibitory impact; also recorded: no observable inhibitory effect; effect on PCAF activity (in words) [9]: no inhibitory impact; also recorded: no observable inhibitory effect; inhibition pattern with respect to Ac-CoA (Tip60 [10]): essentially competitive with respect to Ac-CoA; inhibition of HAT activity of nuclear extracts of different brain regions [11]: equal potency to AA
CCCCCOc1ccc(/C=C\c2cccc(O)c2C(=O)O)cc1 [compound 21] | also inhibited the Tip60 HAT activity | > 50% | selectivity for Tip60 in comparison with PCAF and p300 (Tip60 [1]): selective for Tip60; effect on PCAF activity (in words) [9]: enhance the PCAF activity significantly; inhibition of HAT activity in HeLa nuclear extracts (in words) [2]: high inhibitory activity; inhibitory potency on histone H3 acetylation compared to histone H4 acetylation [3]: opposite; inhibition of histone acetylation in HEP G2 cells compared to 16 (AA) (HEP G2 cells): more potent inhibitor of histone acetylation than 16 (AA)
CCCCCOc1ccc(CCc2cccc(O)c2C(=O)O)cc1 [compound 24] | also inhibited the Tip60 HAT activity | > 50% | effect on PCAF activity (in words) [9]: enhance the PCAF activity significantly; inhibitory potency on histone H3 acetylation compared to histone H4 acetylation [3]: opposite
CCCCCCCCCCCCCCOc1ccc(CCc2cccc(O)c2C(=O)O)cc1 [compound 25] | only modest inhibitory activity; also recorded: also inhibited the Tip60 HAT activity | > 50% | inhibitory potency on histone H3 acetylation compared to histone H4 acetylation [3]: opposite

Now from value to molecule, other results behind:

Tip60 inhibition (in words) (Tip60 [1]) | inhibition of cellular HAT activity (HeLa nuclear extracts) [2] | SMILES | other results
also inhibited the Tip60 HAT activity | > 50% | CC(C)CCCC(C)CCOc1ccc(CCc2cccc(O)c2C(=O)O)cc1 (stereo not shown) [6a] | 
also inhibited the Tip60 HAT activity | > 50% | CCCCCOc1ccc(CCc2cccc(O)c2C(=O)O)cc1C(C)=O [6c] | 
very weakly inhibit |  | CCCCCOc1ccc(CCc2cccc(O)c2C(=O)O)cc1C(C)O (stereo not shown) [6d] | potency on HeLa nuclear extracts compared to recombinant Tip60 [2]: more potent on HeLa nuclear extracts than for the recombinant Tip60
also inhibited the Tip60 HAT activity | > 50% | CCCCCCCOc1ccc(CCc2cccc(O)c2C(=O)O)cc1C(C)=O [6f] | 
very poor inhibitors |  | CCCCCc1cccc(O)c1C(=O)O [6h] | inhibition of HAT activity in HeLa nuclear extracts (in words) [2]: strongly reduced HAT inhibitory potency; also recorded: poor inhibition

Source: publication PMC3399519 (European Journal of Medicinal Chemistry, 2011)
